# Reference: ChEMBL document CHEMBL1148117, “Synthesis and structure-activity relationship study of lamellarin derivatives” (J Nat Prod, 2002)
# Key:
# [1] = tested on: HeLa; experiment: Cytotoxicity against human HeLa cells assessed as inhibition of colony formation after 5 to 8 days by colony assay; format: functional, cell-based
# Procedure, shortened: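 HeLa cells were seeded at 100-150 cells per well and grown with a range of compound concentrations in MEM with 10% fetal calf serum for 5-8 days at 37 °C under 5% CO2/95% air. Colonies were stained with 1% methylene blue in 50% methanol and counted; a cluster of 40 or more cells counted as one colony.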
# [2] = tested on: Human immunodeficiency virus 1; experiment: Antiviral activity against HIV1 in cell cultures assessed as inhibition of viral replication; format: functional, organism-based
# [3] = tested on: XC; experiment: Cytotoxicity against rat XC cells assessed as inhibition of colony formation after 5 to 8 days by colony assay; format: functional, cell-based
# Procedure, shortened: (§1)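 Colony-formation assay: 100-150 cells per well grown with varying concentrations of compound for 5-8 days at 37 °C under 5% CO₂/95% air. Colonies were stained with 1% methylene blue in 50% methanol and counted, with clusters of 40 or more cells scored as colonies. IC50 was estimated from dose-response curves.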
# [4] = tested on: Vero; experiment: Cytotoxicity against african green monkey Vero cells assessed as inhibition of colony formation after 5 to 8 days by colony assay; format: cell-based; conditions: Chlorocebus sabaeus; procedure, shortened: as §1
# [5] = tested on: MDCK; experiment: Cytotoxicity against MDCK cells assessed as inhibition of colony formation after 5 to 8 days by colony assay; format: cell-based; conditions: Canis lupus familiaris; procedure, shortened: as §1
# [6] = tested on: MDCK; experiment: Cytotoxicity against MDCK cells at 1 mM by MTT assay; format: cell-based, Canis lupus familiaris; conditions: dog, 1000 µM
SMILES,IC50 [1] [µM],further results
COc1cc(-c2c3c4ccccc4oc(=O)c3n3ccc4cc(O)c(OC)cc4c23)ccc1O,4,
COc1ccc2oc(=O)c3c(c(-c4ccc(O)c(OC)c4)c4c5cc(OC)c(O)cc5ccn43)c2c1,0.85,
COc1ccc(-c2c3c4cc5c(cc4oc(=O)c3n3ccc4cc(OC)c(OC)cc4c23)OCO5)cc1OC,> 100,
COc1cc2c(cc1O)oc(=O)c1c2c(-c2ccc(OC)c(OC)c2)c2c3cc(OC)c(OC)cc3ccn21,2.5,
O=c1oc2ccccc2c2c(-c3ccc(O)c(O)c3)c3c4cc(O)c(O)cc4ccn3c12,1.1,
CC(=O)Oc1ccc(-c2c3c4cc(OC(C)=O)c(OC(C)=O)cc4oc(=O)c3n3ccc4cc(OC(C)=O)c(OC(C)=O)cc4c23)cc1OC(C)=O,11,
COc1cc(-c2c3c4ccc(O)cc4oc(=O)c3n3ccc4cc(O)c(OC)cc4c23)ccc1O,0.0395,
COc1cccc(-c2c3c4cc(OC)c(O)cc4oc(=O)c3n3ccc4cc(O)c(OC)cc4c23)c1,0.07,
COc1ccc(-c2c3c4cc(OC)c(OS(=O)(=O)O)cc4oc(=O)c3n3ccc4cc(OC)c(OC)cc4c23)cc1O,,IC50 [2]: 8 µM
COc1cc2c(cc1O)oc(=O)c1c2c(-c2ccc(O)cc2)c2c3cc(OC)c(O)cc3ccn21,0.038,
COc1ccc(-c2c3c4ccccc4oc(=O)c3n3ccc4cc(OC)c(OC)cc4c23)cc1OC,5.7,IC50 [3]: 5.6 µM; IC50 [4]: 4.7 µM; IC50 [5]: 5.6 µM
COc1cc(-c2c3c4cc(OC)c(O)cc4oc(=O)c3n3ccc4cc(O)c(OC)cc4c23)ccc1O [LAMELLARIN D],0.0105,IC50 [3]: 0.0124 µM; IC50 [4]: 0.0105 µM; IC50 [5]: 0.0225 µM; Activity [6]: Non-toxic
O=c1oc2cc(O)c(O)cc2c2c(-c3ccc(O)c(O)c3)c3c4cc(O)c(O)cc4ccn3c12 [LAMELLARIN H],> 100,
CO[C@@]12[C@H](COC(N)=O)C3=C(C(=O)C(C)=C(N)C3=O)N1C[C@@H]1N[C@@H]12 [MITOMYCIN],0.068,
